# Experimental data: ChEMBL document CHEMBL1143873, “Synthesis and biological evaluation of 2-alkylaminoethyl-1,1-bisphosphonic acids against Trypanosoma cruzi and Toxoplasma gondii targeting farnesyl diphosphate synthase” (Bioorg Med Chem, 2008)
# Columns and labels:
# Toxoplasma gondii = assay: Growth inhibition of Toxoplasma gondii tachyzoites in HFF cells; type: functional, organism-based
# Trypanosoma cruzi [1] = assay: Growth inhibition of Trypanosoma cruzi amastigotes in rat L6E9 cells; type: functional, organism-based
# [2] = target: T1, Farnesyl diphosphate synthase (Toxoplasma gondii, UniProt Q197X6); assay: Inhibition of Toxoplasma gondii FPPS
# T1 sequence (Q197X6 whole entry): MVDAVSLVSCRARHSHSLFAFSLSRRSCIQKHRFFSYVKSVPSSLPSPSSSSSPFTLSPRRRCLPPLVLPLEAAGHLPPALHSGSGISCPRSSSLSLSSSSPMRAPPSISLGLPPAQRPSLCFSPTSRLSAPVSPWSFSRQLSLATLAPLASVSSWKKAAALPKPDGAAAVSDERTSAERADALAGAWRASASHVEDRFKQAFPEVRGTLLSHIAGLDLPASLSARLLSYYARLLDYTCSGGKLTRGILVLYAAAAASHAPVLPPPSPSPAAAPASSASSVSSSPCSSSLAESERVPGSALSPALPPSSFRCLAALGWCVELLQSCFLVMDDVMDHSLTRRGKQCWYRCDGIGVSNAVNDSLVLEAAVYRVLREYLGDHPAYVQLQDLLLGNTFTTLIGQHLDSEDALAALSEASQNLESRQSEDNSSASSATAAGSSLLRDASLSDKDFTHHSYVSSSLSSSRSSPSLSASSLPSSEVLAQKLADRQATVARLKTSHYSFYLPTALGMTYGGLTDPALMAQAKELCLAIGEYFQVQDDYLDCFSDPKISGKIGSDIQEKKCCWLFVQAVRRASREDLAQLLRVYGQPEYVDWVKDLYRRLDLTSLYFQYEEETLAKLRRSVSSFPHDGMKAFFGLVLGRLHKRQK
# Outline: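 Recombinant TgFPPS (10–20 ng) started into prewarmed buffer of 10 mM Hepes pH 7.4, 1 mM MgCl2, 2 mM DTT, 100 μM [4-14C]IPP, 100 μM DMAPP; 30 min at 37 °C; quenched with HCl, then alkalinised; hexane-extracted product counted by scintillation.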
# [3] = target: T2, Farnesyl diphosphate synthase (Trypanosoma cruzi, UniProt Q8WS26); assay: Inhibition of Trypanosoma cruzi FPPS
# T2 sequence (Q8WS26 whole entry): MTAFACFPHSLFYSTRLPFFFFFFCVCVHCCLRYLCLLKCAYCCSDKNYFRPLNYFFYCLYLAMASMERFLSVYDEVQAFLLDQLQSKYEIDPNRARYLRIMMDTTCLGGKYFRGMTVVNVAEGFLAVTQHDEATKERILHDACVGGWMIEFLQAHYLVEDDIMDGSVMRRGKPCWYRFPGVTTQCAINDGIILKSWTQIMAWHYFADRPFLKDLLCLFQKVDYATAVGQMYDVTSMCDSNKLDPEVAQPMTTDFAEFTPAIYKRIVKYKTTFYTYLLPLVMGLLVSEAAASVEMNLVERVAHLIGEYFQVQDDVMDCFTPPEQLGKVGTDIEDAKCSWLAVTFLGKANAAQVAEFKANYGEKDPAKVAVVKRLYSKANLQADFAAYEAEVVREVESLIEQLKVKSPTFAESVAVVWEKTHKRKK
# Outline: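 Recombinant TcFPPS (10–20 ng) started into prewarmed buffer of 10 mM Hepes pH 7.4, 5 mM MgCl2, 2 mM DTT, 100 μM [4-14C]IPP, 100 μM DMAPP; 30 min at 37 °C; quenched with HCl, then alkalinised; hexane-extracted product counted by scintillation.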
# Trypanosoma cruzi [4] = assay: Growth inhibition of Trypanosoma cruzi amastigotes in rat L6E9 cells at 10 uM; type: functional; conditions: read-out: GI
Structure (SMILES),IC50 (Trypanosoma cruzi [1]),IC50 [3],IC50 (Toxoplasma gondii),IC50 [2],inhibition of growth at 10 µM (Trypanosoma cruzi [4])
CCCCCCNCC(P(=O)(O)O)P(=O)(O)O,0.84 µM,490 nM,9.37 µM,137 nM,–
CCCCCCCCNCC(P(=O)(O)O)P(=O)(O)O,4.1 µM,1010 nM,2.6 µM,87 nM,–
CCCCCCCNCC(P(=O)(O)O)P(=O)(O)O,10 µM,58 nM,> 50 µM,95 nM,–
CCC(C)NCC(P(=O)(O)O)P(=O)(O)O (stereo not drawn),> 50 µM,944 nM,> 100 µM,112 nM,–
N#CSCCOc1ccc(Oc2ccccc2)cc1,12 µM,–,–,–,–
CC(C)NCC(P(=O)(O)O)P(=O)(O)O,> 50 µM,1400 nM,69.8 µM,253 nM,–
CCCNCC(P(=O)(O)O)P(=O)(O)O,> 50 µM,38 nM,6.33 µM,298 nM,–

# The next lines start with results.
IC50 (Trypanosoma cruzi [1]),IC50 [3],Structure (SMILES),IC50 (Toxoplasma gondii),IC50 [2],inhibition of growth at 10 µM (Trypanosoma cruzi [4])
> 50 µM,515 nM,CC(C)CNCC(P(=O)(O)O)P(=O)(O)O,74.5 µM,181 nM,–
14 µM,760 nM,O=P(O)(O)C(CNN1CCCC1)P(=O)(O)O,13.3 µM,361 nM,–
6.1 µM,287 nM,O=P(O)(O)C(CNN1CCCCC1)P(=O)(O)O,70.6 µM,165 nM,–
–,13 nM,O=P(O)(O)C(CNC1CCCCC1)P(=O)(O)O,57.3 µM,337 nM,36.3%
10 µM,420 nM,CC(C)CCNCC(P(=O)(O)O)P(=O)(O)O,36.9 µM,275 nM,–
10 µM,1210 nM,CC(C)(C)NCC(P(=O)(O)O)P(=O)(O)O,42.8 µM,286 nM,–
4.8 µM,2280 nM,CCCCNCC(P(=O)(O)O)P(=O)(O)O,48.7 µM,206 nM,–
0.54 µM,1840 nM,CCCCCNCC(P(=O)(O)O)P(=O)(O)O,> 50 µM,80 nM,–
18 µM,–,CCCCCCC(O)(P(=O)(O)O)P(=O)(O)O,–,–,–
